{"source": "ChEMBL document CHEMBL3734704", "about": "“Synthesis and Biological Evaluation of Novel Bouchardatine Derivatives as Potential Adipogenesis/Lipogenesis Inhibitors for Antiobesity Treatment” (J Med Chem, 2015)", "key": {"[1]": {"test": "Downregulation of C/EBP alpha mRNA level in mouse 3T3L1 cells at 0.3 to 3 uM after 24 hrs by RT-PCR analysis", "format": "functional, cell-based", "details": "3T3-L1", "how_it_was_run": "(§1)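 3T3-L1 preadipocytes in adipogenic cocktail with compound (0.3-3.0 µM; 3 µM for the 2 h and 24 h time course). Total RNA extracted, cDNA made from 1 µg RNA with oligo primer, then PCR: 95 °C 10 min, 35 cycles of 95 °C 30 s, annealing 45 s, 72 °C 1 min, final 72 °C 10 min. Normalized to actin; n = 3.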"}, "[2]": {"test": "Decrease in triglyceride level in mouse 3T3L1 cells at 1 uM measured during 6 to 9 days by oil red O staining based microscopic analysis", "format": "functional, cell-based", "details": "3T3-L1", "how_it_was_run": "(§2)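 3T3-L1 cells given 1 µM compound during day 0-3, 0-6, 0-9, 3-6, 3-9 or 6-9 of differentiation. On Day 9, intracellular lipid measured by TG assay (Triton lysate, GPO-POD kit, per protein) and by Oil Red O staining with microscopy; n = 3.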"}, "3T3-L1 [3]": {"system": "3T3-L1", "test": "Induction of apoptosis in mouse 3T3L1 cells assessed as viable cells at 3 uM after 24 hrs by annexin-V-FITC and PI staining based flow cytometry (reference value: 98.95%)", "format": "functional", "details": "3T3-L1, 24 h, read-out: Activity"}, "3T3-L1 [4]": {"system": "3T3-L1", "test": "Induction of apoptosis in mouse 3T3L1 cells assessed as late apoptotic cells at 3 uM after 24 hrs by annexin-V-FITC and PI staining based flow cytometry (reference value: 0.03%)", "format": "functional"}, "[5]": {"test": "Cell cycle arrest in mouse 3T3L1 cells assessed as number of cells at S phase at 0.3 uM after 24 hrs by flow cytometry (reference value: 18.1%)", "format": "functional, cell-based", "details": "3T3-L1"}, "[6]": {"test": "Downregulation of C/EBP beta mRNA level in mouse 3T3L1 cells at 3 uM after 2 and 24 hrs by RT-PCR analysis", "format": "functional, cell-based", "details": "3T3-L1", "how_it_was_run": "as §1"}, "[7]": {"test": "Cell cycle arrest in mouse 3T3L1 cells assessed as number of cells at G0/G1 phase at 3 uM after 24 hrs by flow cytometry (reference value: 37.6%)", "format": "functional, cell-based", "details": "3T3-L1"}, "[8]": {"target": "T1, Serine/threonine-protein kinase STK11 (Mus musculus) (UniProt Q9WTK7)", "T1 sequence (whole entry)": "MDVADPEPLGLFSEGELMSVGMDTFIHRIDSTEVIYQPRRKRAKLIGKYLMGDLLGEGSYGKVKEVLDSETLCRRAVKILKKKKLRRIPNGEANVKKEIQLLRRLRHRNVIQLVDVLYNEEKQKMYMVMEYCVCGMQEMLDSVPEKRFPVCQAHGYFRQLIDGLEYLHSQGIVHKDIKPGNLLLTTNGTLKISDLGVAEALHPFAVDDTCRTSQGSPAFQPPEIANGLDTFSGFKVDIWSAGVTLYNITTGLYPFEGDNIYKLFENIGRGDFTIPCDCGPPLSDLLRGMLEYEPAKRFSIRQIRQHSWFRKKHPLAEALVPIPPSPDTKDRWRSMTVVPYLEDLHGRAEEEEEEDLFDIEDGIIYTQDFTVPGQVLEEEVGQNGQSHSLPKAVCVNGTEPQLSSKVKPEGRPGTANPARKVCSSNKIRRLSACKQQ", "test": "Activation of LKB1-mediated AMPK in mouse 3T3L1 cells assessed as increase in phophorylated AMPK alpha at Thr 172 residue level at 3 uM by western blot analysis", "format": "cell-based", "details": "3T3-L1, TDE = time-dependent effect", "how_it_was_run": "(§3)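 3T3-L1 preadipocytes held in adipogenic cocktail with or without compound at 3 µM, time course (10 min, 2 h, 24 h) during differentiation. Lysis in RIPA with protease/phosphatase inhibitors, SDS-PAGE, PVDF, BSA block, primary antibody 16 h at 4 °C, HRP secondary. Bands normalized to GAPDH, with the 10 min DMSO group set as 100%; n = 3.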"}, "[9]": {"test": "Downregulation of SCD-1 level in mouse 3T3L1 cells after 6 days by western blot analysis", "format": "functional, cell-based", "details": "3T3-L1", "how_it_was_run": "(§4)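 3T3-L1 preadipocytes incubated in adipogenic cocktail with or without compound (0.3, 1.0, 3.0 µM) for the stated periods. Protein levels measured by Western blot (RIPA lysis, PVDF, BSA block, primary 16 h at 4 °C, HRP secondary), normalized to GAPDH/Tubulin and expressed relative to controls; n = 3.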"}, "[10]": {"target": "T1, Serine/threonine-protein kinase STK11 (Mus musculus)", "test": "Activation of LKB1-mediated ACC in mouse 3T3L1 cells assessed as increase in phophorylated ACC level at 3 uM by western blot analysis", "format": "cell-based", "details": "3T3-L1, TDE = time-dependent effect", "how_it_was_run": "as §3"}, "3T3-L1 [11]": {"system": "3T3-L1", "test": "Induction of apoptosis in mouse 3T3L1 cells assessed as early apoptotic cells at 1 uM after 24 hrs by annexin-V-FITC and PI staining based flow cytometry (reference value: 0.56%)", "format": "functional"}, "[12]": {"target": "T1, Serine/threonine-protein kinase STK11 (Mus musculus)", "test": "Activation of LKB1-mediated AMPK in mouse 3T3L1 cells assessed as increase in phophorylated AMPK alpha at Thr 172 residue level at 3 uM after 10 mins by western blot analysis", "format": "cell-based", "details": "3T3-L1", "how_it_was_run": "as §3"}, "[13]": {"test": "Decrease in triglyceride level in mouse 3T3L1 preadipocytes compound treated for 6 days measured on day 6 by oil red O staining based microscopic analysis", "format": "functional, cell-based", "how_it_was_run": "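3T3-L1 preadipocytes, 2 days post-confluent, treated at 0.01-10.0 µM for 6 days of differentiation, with compound added Day 0 and renewed Day 3. On Day 6, TG measured by TG assay (per protein) and confirmed by Oil Red O staining; n = 3.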"}, "[14]": {"test": "Decrease in triglyceride accumulation in mouse 3T3L1 cells at 1 uM for 3 days oil red O staining based microscopic analysis", "format": "functional, cell-based", "details": "3T3-L1", "how_it_was_run": "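3T3-L1 cells differentiated from 2 days post-confluence with IBMX/dexamethasone/insulin cocktail for 3 days, then insulin medium to Day 6. Compounds at 1 and 10 µM added Day 0 for 3 days. Triglyceride read on Day 6 with Oil Red O (formaldehyde fixation, 30 min stain, isopropanol extraction, OD 510 nm); n = 3.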"}, "[15]": {"test": "Upregulation of LKB1 expression in mouse 3T3L1 cells at 3 uM after 2 and 24 hrs by western blot analysis", "format": "functional, cell-based", "details": "3T3-L1", "how_it_was_run": "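During 3T3-L1 differentiation with adipogenic cocktail, cells were treated with 3 µM compound for 10 min, 2 h or 24 h. Lysates in RIPA with protease/phosphatase inhibitors were run on SDS-PAGE and Western blotted. Proteins were normalized to GAPDH and expressed relative to the 10 min DMSO group, which was set at 100%; n = 3 independent experiments.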"}, "[16]": {"test": "Downregulation of C/EBP alpha level in mouse 3T3L1 cells at 0.3 to 3 uM after 3 days by western blot analysis", "format": "functional, cell-based", "details": "3T3-L1", "how_it_was_run": "as §4"}, "3T3-L1 [17]": {"system": "3T3-L1", "test": "Induction of apoptosis in mouse 3T3L1 cells assessed as viable cells at 0.3 uM after 24 hrs by annexin-V-FITC and PI staining based flow cytometry (reference value: 98.95%)", "format": "functional", "details": "3T3-L1, 24 h, read-out: Activity"}, "[18]": {"test": "Cell cycle arrest in mouse 3T3L1 cells assessed as number of cells at G2/M phase at 1 uM after 24 hrs by flow cytometry (reference value: 37.2%)", "format": "functional, cell-based", "details": "3T3-L1"}, "[19]": {"test": "Downregulation of C/EBP delta mRNA level in mouse 3T3L1 cells at 0.3 to 3 uM after 24 hrs by RT-PCR analysis", "format": "functional, cell-based", "details": "3T3-L1", "how_it_was_run": "as §1"}, "[20]": {"test": "Downregulation of PPAR-gamma mRNA level in mouse 3T3L1 cells at 0.3 to 3 uM after 24 hrs by RT-PCR analysis", "format": "functional, cell-based", "details": "3T3-L1", "how_it_was_run": "as §1"}, "[21]": {"test": "Decrease in triglyceride level in mouse 3T3L1 cells at 1 uM measured during 0 to 3 days by oil red O staining based microscopic analysis", "format": "functional, cell-based", "details": "3T3-L1", "how_it_was_run": "as §2"}}, "note": "Active and inactive are the calls of the source. The calls are words filed in the database; no cut-off is given here."}
{"smiles": "O=Cc1c(-c2nc(NCCN3CCCC3)c3ccccc3n2)[nH]c2ccccc12", "values": [{"measurement": "inhibition", "setting": "[1]", "result": "Active"}, {"measurement": "inhibition", "setting": "[2]", "result": 60, "unit": "%"}, {"measurement": "viability at 3 µM", "setting": "3T3-L1 [3]", "result": 97.7, "unit": "%"}, {"measurement": "Activity", "setting": "3T3-L1 [4]", "result": 0.42, "unit": "%"}, {"measurement": "Activity", "setting": "[5]", "result": 6.4, "unit": "%"}, {"measurement": "inhibition", "setting": "[6]", "result": "Active"}, {"measurement": "Activity", "setting": "[7]", "result": 33.5, "unit": "%"}, {"measurement": "Activity", "setting": "[8]", "result": "tde"}, {"measurement": "inhibition", "setting": "[9]", "result": "Dose-dependent effect"}, {"measurement": "Activity", "setting": "[10]", "result": "tde"}, {"measurement": "Activity", "setting": "3T3-L1 [11]", "result": 0.84, "unit": "%"}, {"measurement": "Activity", "setting": "[12]", "result": "Active"}, {"measurement": "inhibition", "setting": "[13]; 3T3-L1", "result": "Dose-dependent effect"}, {"measurement": "EC50", "setting": "[13]; 3t3-l1", "result": 17, "unit": "nM"}, {"measurement": "inhibition", "setting": "[14]", "result": 87.6, "unit": "%"}, {"measurement": "Activity", "setting": "[15]", "result": "Active"}, {"measurement": "inhibition", "setting": "[16]", "result": "Active"}, {"measurement": "viability at 0.3 µM", "setting": "3T3-L1 [17]", "result": 96.5, "unit": "%"}, {"measurement": "Activity", "setting": "[18]", "result": 46.9, "unit": "%"}, {"measurement": "inhibition", "setting": "[19]", "result": "Active"}, {"measurement": "inhibition", "setting": "[20]", "result": "Active"}, {"measurement": "inhibition", "setting": "[21]", "result": 85, "unit": "%"}]}
